Ecoli rRNA inh – inhibitors of bacterial rRNA selective over humanized ribosomes; E. coli WT GFP vs humanized-ribosome RFP mutants, fluorescence, 24 h; hits give low values; DMSO median 0, no signal -100; GFP signal change (wild-type ribosome), % (test concentration not listed); 350,000 compounds, 1.6% hits;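 active = significant combined selectivity score with lowered wild-type GFP, culture density cut under 30%, mutant RFP and density less affected; inactive = any of these conditions unmet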
dFosB act – activators of mouse delta FosB homodimer | P13346 | purified delta FosB, TAMRA-CDK5 oligo fluorescence polarization; percent of positive-control signal above neutral wells | activation, % at 25 µM | 340,000 compounds, 0.99% hits;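 active = mean activation above about 17%, with every replicate also reaching it, limit read from the data, passing the limit was not always enough; inconclusive = only one of the two conditions met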
Target sequence (P13346 whole entry, looked up): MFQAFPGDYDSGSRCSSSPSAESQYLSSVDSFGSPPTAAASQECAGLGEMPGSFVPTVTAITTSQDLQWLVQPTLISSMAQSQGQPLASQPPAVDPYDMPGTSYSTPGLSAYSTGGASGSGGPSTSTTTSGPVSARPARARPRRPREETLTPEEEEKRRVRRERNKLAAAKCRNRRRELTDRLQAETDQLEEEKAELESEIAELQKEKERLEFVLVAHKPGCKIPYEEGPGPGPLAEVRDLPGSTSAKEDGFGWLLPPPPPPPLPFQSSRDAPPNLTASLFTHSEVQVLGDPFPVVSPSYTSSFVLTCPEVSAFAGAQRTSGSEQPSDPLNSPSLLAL
PvdQ acylase – blocks Pseudomonas aeruginosa PvdQ acylase activity; inhibition, % at 10 µM; purified PvdQ acylase, fluorescence plate reader; 340,000 compounds, 0.063% hits; in the data active = inhibition above about 30%, passing the limit was not always enough; inconclusive = no clear call, values can overlap the other calls;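 note: 0% = vehicle neutral wells and 100% = reference inhibitor wells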
SR-BI DiI-HDL act – enhances SR-BI lipid uptake from DiI-HDL; CHO ldlA[mSR-BI] cells, DiI-HDL uptake fluorescence, 3 h; 100 = double the neutral-control signal; activation, % at 12.5 µM; 320,000 compounds, 0.096% hits; AID 504775;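 active = mean replicate activation of at least 60% and every replicate at or above 60%; inconclusive = mean or all-replicate condition met, but not both; inactive = mean below 60% and not all replicates reaching 60%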;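 note: 0% = median plate neutral-control signal and 100% = twice that signal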
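Assay system: LDL receptor-deficient CHO ldlA cells overexpressing murine SR-BI / Medium: BSA-supplemented, HEPES-buffered Ham's F12, pH 7.4 / Probe or stimulus: DiI-labelled HDL at 10 µg/mL final / Timing: compound with DiI-HDL co-incubation, 3 h at 37 °C / Technique: bottom-read cell fluorescence after medium removal, ex 550/em 595 nm / Measure: HDL uptake via cellular fluorescence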
Xi reactivation – activators of X-chromosome reactivation in mouse fibroblasts | activation, % at 7.58 µM | XiGFP mouse fibroblasts, % GFP-positive cells imaging, 3 d; cells co-treated with 5-aza-dC sensitizer; scaled so ellipticine positive control = 100% | 360,000 compounds, 0.055% hits | AID 743238;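 active = mean normalized replicate activation at least 10% and every replicate at or above 10%; inconclusive = only one of the two criteria met; inactive = mean below 10% and not all replicates reach 10%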;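 note: 0% = median of on-plate neutral control wells and 100% = ellipticine 6 µM median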
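material = 68-5-11 XiGFP fibroblast line | medium = DMEM plus 5-aza-dC sensitizer | schedule = 3 days compound exposure | benchmarks = positive control ellipticine, 6 µM final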
SR-BI HDL uptake – inhibitors of mouse SR-BI mediated HDL lipid uptake; AID 488896; 320,000 compounds, 0.96% hits; Q61009; inhibition, % at 12.5 µM; ldlA[mSR-BI] CHO cells, DiI-HDL uptake fluorescence, 3 h;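 active = mean replicate inhibition of at least 70% and a set share of replicates each scoring 70 or more; inconclusive = meets just one of the two criteria; inactive = fails both criteria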;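 note: 0% = median of neutral control wells and 100% = median of positive control wells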
Target sequence (Q61009 whole entry, looked up): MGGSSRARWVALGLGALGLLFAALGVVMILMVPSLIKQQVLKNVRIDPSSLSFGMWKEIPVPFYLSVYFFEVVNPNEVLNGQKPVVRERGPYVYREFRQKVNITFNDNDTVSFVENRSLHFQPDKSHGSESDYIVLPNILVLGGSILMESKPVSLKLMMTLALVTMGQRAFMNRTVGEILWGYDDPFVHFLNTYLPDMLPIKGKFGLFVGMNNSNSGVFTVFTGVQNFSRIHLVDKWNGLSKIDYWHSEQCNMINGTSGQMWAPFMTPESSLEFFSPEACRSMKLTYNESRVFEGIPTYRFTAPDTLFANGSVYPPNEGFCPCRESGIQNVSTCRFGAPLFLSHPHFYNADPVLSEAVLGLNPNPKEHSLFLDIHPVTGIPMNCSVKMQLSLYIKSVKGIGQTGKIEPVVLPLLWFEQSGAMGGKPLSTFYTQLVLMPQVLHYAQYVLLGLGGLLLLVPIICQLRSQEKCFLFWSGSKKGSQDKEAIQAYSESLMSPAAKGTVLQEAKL
HepG2 cytotox – cytotoxic compounds in HepG2 cells; shares compounds with Ecoli rRNA inh; HepG2 viability, ATP luminescence, 72 h; activity change, negative = cytotoxicity, unspecified at 26 µM; 30 tested, under 10 active;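 active = compounds whose fitted half-maximal signal-loss concentration is at most twice their highest valid dose; inconclusive = flat curve with 30 to 70% signal loss, or poor fit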
AID977621 – wild-type E. coli growth inhibition versus H69 humanized strain – H69 mutant RFP, wild-type GFP, cherry-pick, dose response; activity change, negative = inhibition at 50 µM; AID 977621; fluorescence, 24 h; shares compounds with Ecoli rRNA inh; 1,900 tested, under 10 active;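 active = Wild-type ribosome reporter drop at least double the humanized mutant ribosome reporter drop, growth loss under a set limit; inconclusive = no clear call, values can overlap the other calls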;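 note: wild-type GFP and H69 mutant RFP strains grown together 50/50 in each well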
AID977628 – growth of wild-type and h24-humanized E. coli strains – h24 mutant RFP vs wild-type GFP, cherry-pick, dose response; activity change, negative = inhibition at 50 µM; 1,900 tested, under 10 active; AID 977628; E. coli WT GFP strain growth, fluorescence, 24 h; shares compounds with Ecoli rRNA inh;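 active = compound lowering the normal-ribosome reporter at least twice as much as the humanized-ribosome reporter, growth loss under a set limit; inconclusive = no clear call, values can overlap the other calls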;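 note: wild-type GFP and h24 humanized RFP strains co-cultured 1 to 1 per well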
The depositor's hits bear a star; u = inconclusive; x = no result given; ! = not active in a repeat. A selection: hits, their analogues and other compounds. The true share with any hit is near 2.6%.

SMILES | Ecoli rRNA inh | dFosB act | PvdQ acylase | SR-BI DiI-HDL act | Xi reactivation | SR-BI HDL uptake | AID977621 | AID977628 | others
CC1CCCN(C(=O)C(C)Nc2cc(Cl)ccc2N2CCOCC2)C1 (stereo not given) | -29.1* | -9.8 | -9.9 | -4.7 | 0.0 | 4.7 | u | x
Cc1cc(C(=O)COC(=O)c2ccc(O)cc2)c(C)n1CC(F)(F)F | -20.4* | -8.1 | -5.4 | -39.0 | -0.1 | 39.0 | -11 | -4.47
Cc1cc2c([nH]c3ccccc32)c(C)n1 | -36.9 | -4.9 | -15.1 | -12.6 | 0.1 | 12.6 | x | x
COc1cccc(-c2csc(N3CCN(C(=S)Nc4ccccc4C)CC3)n2)c1 | -12.3 | -12.0 | -6.1 | -59.0 | 0.2 | 59.0 | x | x
COc1ccc(OC)c(Nc2nc(N)c([N+](=O)[O-])c(N3CCOCC3)n2)c1 | -31.0* | -11.1 | -1.1 | -18.7 | 0.0 | 18.7 | u | x
O=C(c1[nH]c(C(F)(F)F)nc1-c1ccccc1)N1CCN(c2ccccn2)CC1 | 6.3 | x | x | x | 0.1 | x | x | x
CCOC(=O)c1c(NC(=O)Cc2cccs2)sc(C)c1C | -33.9* | 3.9 | -8.6 | -16.6 | x | 16.6 | x | x | HepG2 cytotox=11.3
C=CCN(CC=C)C(=O)c1ccc2nc(Cc3ccc(OC)c(OC)c3)oc2c1 | -32.9* | -9.4 | -11.5 | 0.5 | 0.2 | -0.5 | x | u
Cc1ccc(NC(=O)c2cccs2)cc1[N+](=O)[O-] | -28.4* | -0.9 | 0.0 | -13.3 | 0.0 | 13.3 | -1.9 | x
COc1cccc(NC(=O)COC(=O)Cc2ccc(Br)cc2)c1 | -15.4* | -5.2 | -1.7 | -1.6 | 0.1 | 1.6 | u | -7.43
COc1ccc(C(=O)Nc2ccc3ncccc3c2)cc1 | -3.6 | -15.7 | -2.0 | -9.9 | 0.4 | 9.9 | x | x
Cc1cccc(-c2nsc(SCC(=O)NCC3CCCO3)n2)c1 (stereo not given) | -21.9* | -3.3 | -5.5 | 12.3 | 0.0 | -12.3 | -3.06 | 1.95
CN(C)S(=O)(=O)N1CCN(c2ccccc2Cl)CC1 | -21.4* | -4.6 | 8.8 | -0.1 | x | 0.1 | -0.038 | -7.42
O=C(O)CC(CC(=O)Nc1ccc(Oc2ccccc2)cc1)c1ccccc1 (stereo not given) | -26.9* | -5.1 | -16.7 | 17.4 | 0.1 | -17.4 | -18.8 | -22.5
Cc1ccc(-n2c(-c3ccccc3)n[nH]c2=S)c(C)c1 | 0.4 | -6.2 | -9.2 | -19.0 | 0.0 | 19.0 | x | x
COc1ccc(S(=O)(=O)N(C)CC(=O)NCCc2ccccc2)cc1OC | 6.6 | 0.3 | -11.4 | 27.5 | -0.1 | -27.5 | x | x
Cc1ccc(C(=O)Nc2ccc(C)c(S(=O)(=O)Nc3ccccc3Cl)c2)s1 | -32.2* | -7.7 | 6.5 | -21.9 | 0.0 | 21.9 | -12 | u
COc1ccc([N+](=O)[O-])cc1NC(=O)C(C)Sc1ccc(C)cc1 (stereo not given) | -13.3 | -3.2 | -1.7 | -62.7 | 0.0 | 62.7 | x | x
Cc1ccc(C(=O)Nc2ccc3ncccc3c2)cc1 | -15.6* | -27.2 | -4.1 | -16.4 | 0.1 | 16.4 | x | -11.6
Cc1cccc(C)c1NC(=O)CNC(=O)c1ccc(S(=O)(=O)NCc2ccco2)cc1 | 13.5 | -6.8 | -6.2 | x | 0.0 | 5.4 | x | x
Cc1ccc(CC2C(=O)N(c3cc(Cl)ccn3)C(=O)C2C)cc1 (stereo not given) | -20.4* | -4.5 | -11.0 | 17.7 | 0.2 | -17.7 | -19.6 | u
COc1cc(NC(=O)CN2C(=O)NC(c3ccccc3)(c3ccccc3)C2=O)cc(OC)c1 | -8.3 | -14.3 | -20.5 | -1.1 | 0.0 | 1.1 | x | x
Cc1c(CC(=O)N2CCN(C(=O)C3COc4ccccc4O3)CC2)c(=O)oc2c(C)c(O)ccc12 (stereo not given) | 1.6 | -5.6 | -12.2 | -4.5 | 0.0 | 4.5 | x | x
COc1ccc(C2CN=NC23CCc2ccccc2C3=O)cc1 (stereo not given) | -20.4* | -4.8 | -10.0 | 6.7 | 0.0 | -6.7 | 1.1 | x
COc1ccc(OC2C(=O)N(Cc3ccc4c(c3)OCO4)C2c2cccs2)cc1 (stereo not given) | -22.3* | -5.2 | -1.1 | -13.0 | x | 13.0 | -16.3 | x
SMILES | Ecoli rRNA inh | dFosB act | PvdQ acylase | SR-BI DiI-HDL act | Xi reactivation | SR-BI HDL uptake | AID977621 | AID977628 | others
O=C(/C=C/NNC(=O)c1cccc(Br)c1)c1cccc(Br)c1 | x | -5.7 | -12.4 | -68.1 | x | 68.1 | x | x
C[C@H](CO)N1C[C@H](C)[C@H](CN(C)C(=O)Cc2ccccn2)Oc2ncc(C#CC3CCCC3)cc2C1=O | 1.3 | x | x | x | -0.7 | x | x | x
Cc1cc(C)nc(SCCC(=O)Nc2ccccc2Cl)n1 | -17.9* | -1.4 | -3.2 | 1.1 | 0.0 | -1.1 | x | -14.5
CC(=O)N1N=C(c2ccccc2)CC1c1cn(C)c2ccccc12 (stereo not given) | x | -10.0 | 6.1 | 18.8 | 0.4 | -18.8 | x | x
Cc1ccc(CN=c2c([N+](=O)[O-])nn(-c3cccc(C)c3)n2O)cc1 | -1.8 | -8.6 | -1.5 | x | -0.2 | x | x | x
COc1ccc(NC(=O)COC(=O)CCCOc2ccc(Cl)cc2Cl)cc1 | -4.4 | -4.6 | -3.0 | 14.4 | 0.2 | -14.4 | x | x
Cn1cnc([N+](=O)[O-])c1Oc1ccccc1 | -36.8* | -10.9 | -2.7 | 19.7 | 0.0 | -19.7 | 2.46 | -2.13
CCOC(=O)CCSc1n[nH]c(=S)s1 | -20.7* | 3.3 | -4.9 | -4.1 | 0.1 | 4.1 | -14.4 | -2.74
COc1ccc(/C=C/C(=O)OCC(=O)c2ccc[nH]2)cc1 | 3.7 | -1.9 | -9.7 | 3.7 | 0.3 | -3.7 | x | x
CN1CCN(CC(=O)c2cc(C(C)(C)C)c(O)c(C(C)(C)C)c2)CC1 | -30.6* | -7.0 | -10.1 | -5.1 | 0.0 | 5.1 | -2.77 | -9.31
O=C(NNC(=O)c1ccc2ccccc2c1)c1cccc(F)c1 | -5.1 | 2.1 | -8.1 | 7.3 | 0.2 | -7.3 | x | x
COc1ccc(CC(=O)OCC(=O)Nc2cccc(Br)c2)cc1 | 3.6 | 4.3 | 8.4 | 21.9 | 0.3 | -21.9 | x | x
Cc1ccc(C(=O)Nc2ccc(NC(=O)c3cccs3)cc2)cc1[N+](=O)[O-] | 12.2 | 12.9 | -9.5 | -38.8 | 0.5 | 38.8 | x | x
O=C(CSc1nc2ccccc2n1S(=O)(=O)c1cccc([N+](=O)[O-])c1)NCCc1ccccc1 | -32.6* | -6.3 | -2.8 | 24.2 | -0.1 | -24.2 | -6.5 | -8.42
Cc1cccc(NC(=O)CSc2nnc([C@H](C)NC(=O)OC(C)(C)C)o2)c1C | 7.4 | -8.7 | -10.0 | -38.6 | 0.1 | 38.6 | x | x
O=C(Nc1cccc(NC(=O)c2ccc3c(c2)OCO3)c1)c1ccccc1 | 3.5 | u | -7.2 | -18.2 | -0.1 | 18.2 | x | x

From PubChem BioAssay
